Bioassay records deposited in PubChem by Johns Hopkins Ion Channel Center.
KCNK9 inh = blocks the human KCNK9 two-pore domain potassium channel. HEK293 KCNK9, FluxOR thallium flux fluorescence; stronger effect = lower value. B-score at 10 µM. actives 1.2% (n = 310,000). AID 488922;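 active means ratio B-score over 3 SD below the library mean, with starting fluorescence within 5 SD of its mean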;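 further: negative B-score means less thallium flux so channel inhibition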
Target sequence (Q9NPC2 whole entry, looked up, the tested form may be a part): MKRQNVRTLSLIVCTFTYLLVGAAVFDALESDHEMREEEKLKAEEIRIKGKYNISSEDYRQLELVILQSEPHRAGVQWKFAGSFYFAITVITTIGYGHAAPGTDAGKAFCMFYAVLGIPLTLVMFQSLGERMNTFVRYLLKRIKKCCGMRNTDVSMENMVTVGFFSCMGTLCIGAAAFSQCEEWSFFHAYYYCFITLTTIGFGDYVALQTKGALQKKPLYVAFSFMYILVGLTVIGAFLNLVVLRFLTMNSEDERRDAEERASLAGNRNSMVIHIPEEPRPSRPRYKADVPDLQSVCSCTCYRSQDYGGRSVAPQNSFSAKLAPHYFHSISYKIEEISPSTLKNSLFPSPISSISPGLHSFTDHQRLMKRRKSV
hERG rescue = compounds protecting human hERG from proarrhythmic drug block. AID 1511. Q12809. activation (rescue from dofetilide block), less the hit threshold, % at 10 µM. actives 0.51% (n = 310,000). CHO-hERG, FluxOR thallium flux, dofetilide IC70 present;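 active means activation above the mean of controls blocked by dofetilide plus 5 SD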;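 further: thallium influx through hERG after potassium depolarization seen as dye fluorescence rise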
KCNQ1 block = human KCNQ1 channel inhibition; P51787; CHO-K1 KCNQ1, FluxOR thallium flux fluorescence; stronger effect = higher value; B-score at 10 µM; actives 1.3% (n = 310,000);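 active means compounds whose thallium flux B-score, printed positive for inhibition, exceeds three library SD while starting fluorescence stays within three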;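 further: channel opened by potassium depolarization with thallium stimulus after 20 min compound exposure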
Kir21 inh = blocks the mouse Kir2.1 inward-rectifier potassium channel; AID 1672; B-score at 10 µM; HEK293-Kir2.1, FluxOR thallium flux fluorescence; stronger effect = lower value; P35561; actives 0.85% (n = 310,000);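 active means fluorescence ratio B-score at or below minus 3 SD of library scores, with starting-brightness B-score within 2 SD, cut at about -4.2 in these data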;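 further: channel flux triggered by added potassium and thallium sulfate stimulus; B-score of peak minus minimum fluorescence over baseline after thallium stimulus; more negative B-score means stronger Kir2.1 block with less thallium influx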
KCNQ1 pot = human KCNQ1 channel potentiation or activation; P51787; CHO-K1 KCNQ1, thallium flux FluxOR fluorescence; stronger effect = higher value; B-score at 10 µM; actives 0.35% (n = 310,000);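 active means fluorescence ratio B-score, a plate-corrected score, at least three library SD, with initial intensity B-score within 5 SD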
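Doses: Single concentration per compound, DMSO matched to controls | Test system: KCNQ1-transfected CHO-K1 cells | Timing: 90 min dye loading and 20 min compound exposure, both at room temperature | Measured by: Kinetic FluxOR thallium fluorescence, 10-s 1-Hz baseline, 110-s post-stimulus read | Medium: Assay buffer with matched DMSO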
KCNK3 inh = human KCNK3 channel inhibition, primary screen. AID 602410. actives 0.84% (n = 340,000). O14649. B-score at 10 µM. CHO-KCNK3 thallium flux, FluxOR fluorescence; stronger effect = lower value;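 active means B-score under library mean minus 4 SD, starting fluorescence ratio at most library mean plus 5 SD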;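 further: more negative B-score means stronger inhibition of thallium flux through KCNK3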
Target sequence (O14649 whole entry, looked up): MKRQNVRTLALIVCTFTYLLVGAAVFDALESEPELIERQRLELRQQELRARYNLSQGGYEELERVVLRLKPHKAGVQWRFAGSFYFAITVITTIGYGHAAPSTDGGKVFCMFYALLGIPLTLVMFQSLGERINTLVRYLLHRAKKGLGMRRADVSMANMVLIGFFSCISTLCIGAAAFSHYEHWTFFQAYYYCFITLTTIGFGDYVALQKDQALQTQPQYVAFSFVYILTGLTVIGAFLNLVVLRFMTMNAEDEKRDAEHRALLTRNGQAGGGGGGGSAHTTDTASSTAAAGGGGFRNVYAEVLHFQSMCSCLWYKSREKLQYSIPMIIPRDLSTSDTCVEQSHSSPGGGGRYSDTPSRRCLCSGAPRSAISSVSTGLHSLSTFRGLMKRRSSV
KCNK9 inh conf = confirmation of human KCNK9 potassium channel inhibitors | shares compounds with KCNK9 inh | HEK293 KCNK9 cells, FluxOR thallium flux fluorescence | inhibition, % at 10 µM | actives 43% (n = 4,900) | AID 492992;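 active means thallium signal inhibited by more than 5 SD of the compound-free buffer control wells, on both duplicate plates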
Kir21 sel = mouse Kir2.1 off-target activity of KCNK9 modulators; shares compounds with KCNK9 inh; Kir2.1 cells, FluxOR thallium flux fluorescence; inhibition, % at 10 µM; actives 4% (n = 4,900);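 active means thallium signal drop more than 5 SD beyond the mean of the no-compound control wells, seen in both duplicate plates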;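 further: signal is fluorescence rise after thallium addition divided by baseline fluorescence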
KCNK9 uninduced = second counter-screen for KCNK9 modulators: effect in non-induced cells; non-induced KCNK9-HEK293, FluxOR thallium flux; inhibition, % at 10 µM; actives 40% (n = 4,900); shares compounds with KCNK9 inh; AID 492997;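 active means thallium signal drop beyond 5 SD of the untreated control mean, on both duplicate plates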
Each line names hits and unclear results; the compound was inactive in the other large screens (follow-up assays come after a bar, where shown); ! = a repeat was not active. The list is not random: actives were taken first. Their share in the collection is about 3.7%.

COc1ccc(Oc2ccc(C(F)(F)F)cc2NC(=O)c2ccc(F)cc2)cc1	KCNQ1 block 6 | KCNK9 inh conf inactive | Kir21 sel inactive | KCNK9 uninduced inactive
Cc1sc2nc(CSc3ccccc3)nc(N3CCN(C)CC3)c2c1C	Kir21 inh -4.69 | KCNK9 inh conf inactive | Kir21 sel inactive | KCNK9 uninduced 29.5%
COc1cccc(S(=O)(=O)N2CCN(Cc3ccc4c(c3)OCO4)CC2)c1	none | KCNK9 inh conf inactive | Kir21 sel inactive | KCNK9 uninduced inactive
Cc1cccc(N2CCN(Cc3nc(-c4ccc(F)cc4F)oc3C)CC2)n1	none | KCNK9 inh conf inactive | Kir21 sel inactive | KCNK9 uninduced inactive
COc1cnn(-c2ccccc2)c(=O)c1SCc1ccc(Cl)cc1Cl	none
O=C(c1cccc(S(=O)(=O)N2CCCCC2)c1)N(CCc1ccccc1)Cc1ccccc1	KCNK9 inh -16, KCNQ1 block 6 | KCNK9 inh conf 62% | Kir21 sel inactive | KCNK9 uninduced 36%
O=S(=O)(c1cccc(F)c1)N1CCCN(c2ccc(C(F)(F)F)cn2)CC1	none
O=C(CC1CCCC1)N1CCCC(Nc2ccc(F)cc2)C1 (stereo unspecified)	none | KCNK9 inh conf inactive | Kir21 sel inactive | KCNK9 uninduced inactive
CC1(C)Cc2cccc(OCC(=O)N3CCN(S(=O)(=O)c4ccc(F)cc4)CC3)c2O1	none
Cc1ccc(C(c2nnnn2Cc2cccs2)N2CCN(Cc3ccc4c(c3)OCO4)CC2)cc1 (stereo unspecified)	KCNK9 inh -12 | KCNK9 inh conf inactive | Kir21 sel inactive | KCNK9 uninduced 32%
O=[N+]([O-])c1cc2c(cc1/C=N/Nc1nc(N3CCCC3)nc(N3CCCC3)n1)OCO2	none | KCNK9 inh conf inactive | Kir21 sel inactive | KCNK9 uninduced inactive
CCCCOC(=O)c1ccc(NC(=O)c2ccccc2OC)cc1	KCNK9 inh -9.19 | KCNK9 inh conf 74.0% | Kir21 sel inactive | KCNK9 uninduced 32.5%
CC(C)CCC(C)N=Cc1c(O)n(Cc2ccccc2)c(=O)c2ccccc12 (stereo unspecified)	KCNK9 inh -12.8 | KCNK9 inh conf 73.5% | Kir21 sel inactive | KCNK9 uninduced 43.5%
CCOC(=O)C1CCN(c2c([N+](=O)[O-])c(C(Cl)Cl)nn2-c2ccccc2)CC1	none | KCNK9 inh conf inactive | Kir21 sel inactive | KCNK9 uninduced inactive
CC(C)[C@@H]1CC[C@@H](C)C[C@H]1OC(=O)C[n+]1cc(-c2ccc(Cl)cc2)n2c1CCCCC2	KCNK9 inh -13, Kir21 inh -8.1 | KCNK9 inh conf 60% | Kir21 sel 70% | KCNK9 uninduced inactive
COCc1cc(CN2CCCC(C(=O)c3cccc(C(F)(F)F)c3)C2)ccc1OC (stereo unspecified)	none | KCNK9 inh conf inactive | Kir21 sel inactive | KCNK9 uninduced inactive
CCC1=NN(C(=O)COc2ccccc2)C(O)(c2ccc(Br)cc2)C1 (stereo unspecified)	KCNK9 inh -17 | KCNK9 inh conf 52% | Kir21 sel inactive | KCNK9 uninduced 35%
CCn1ncc(CN2CCCC(C(=O)c3cccc(OC(C)C)c3)C2)c1C (stereo unspecified)	none | KCNK9 inh conf inactive | Kir21 sel inactive | KCNK9 uninduced inactive
CSCCC(NC(=O)COc1ccccc1)C(=O)OC(C)C(=O)Nc1ccccc1C (stereo unspecified)	none
CCC(c1nnnn1Cc1cccs1)N1CCN(c2nc3ccccc3s2)CC1 (stereo unspecified)	KCNK9 inh -11 | KCNK9 inh conf 30% | Kir21 sel inactive | KCNK9 uninduced inactive
CC1SCC(NC(=O)c2cccc(Cl)c2)CS1 (stereo unspecified)	KCNK9 inh -10 | KCNK9 inh conf 44.0% | Kir21 sel inactive | KCNK9 uninduced 26.5%
CN(Cc1ccc(C(F)(F)F)cc1)C(=O)c1ccc(Oc2ccccc2)cc1	none | KCNK9 inh conf inactive | Kir21 sel inactive | KCNK9 uninduced 25.5%
Cc1ccccc1-c1nc2cc(NC(=O)C3CC3)ccc2o1	KCNK9 inh -8.7 | KCNK9 inh conf inactive | Kir21 sel inactive | KCNK9 uninduced inactive
CCCCNC(=O)NNC(=O)COc1cccc(C)c1C	none
COc1ccc(N2CCN(CCNS(=O)(=O)c3ccc(C)cc3)CC2)cc1	none
CCN(C(=O)CSc1nc2cc(C(F)(F)F)ccc2n1Cc1ccccc1)C1CCS(=O)(=O)C1 (stereo unspecified)	KCNK9 inh -10 | KCNK9 inh conf 61% | Kir21 sel inactive | KCNK9 uninduced 52%
CCOc1ccc2nc(N3C(=O)/C(=C/c4ccccc4)NC3=S)sc2c1	hERG rescue 44.7, KCNQ1 pot 134 | KCNK9 inh conf inactive | Kir21 sel inactive | KCNK9 uninduced inactive
COc1ccc(C(=O)/C(=C/O)N=Nc2ccc(F)cc2)cc1	KCNK9 inh -12 | KCNK9 inh conf inactive | Kir21 sel inactive | KCNK9 uninduced inactive
O=C(O)/C=C/C(=O)Nc1ccc(Cc2ccc(NC(=O)/C=C/C(=O)O)cc2)cc1	none
O=C(COc1ccccc1-c1ccccc1)N/N=C/c1cccc2ccccc12	none
COc1ccccc1NC(=O)CSC1=NC(=O)C(Cc2ccccc2)C(=O)N1 (stereo unspecified)	none
CCCC(C)C(=O)Nc1nc(C)c(-c2csc(Nc3cc(OC)ccc3OC)n2)s1 (stereo unspecified)	KCNK9 inh -18 | KCNK9 inh conf 46.5% | Kir21 sel inactive | KCNK9 uninduced inactive
Cc1ccc2c(c1)[nH]c1c(=O)n(Cc3ccco3)cnc12	none
O=c1[nH]c(NNC(=S)NCc2ccccc2)nc2c1C1(CCCCC1)Cc1ccccc1-2	none | KCNK9 inh conf 36% | Kir21 sel inactive | KCNK9 uninduced inactive
O=C(COc1ccc2ccccc2c1)N1c2ccccc2Sc2ccccc21	KCNK9 inh -12.8 | KCNK9 inh conf 55.5% | Kir21 sel inactive | KCNK9 uninduced 45.5%
S=C(NCCc1ccccc1)N1CCN(Cc2ccc(Cl)c(Cl)c2)CC1	none | KCNK9 inh conf inactive | Kir21 sel inactive | KCNK9 uninduced 25%
Cc1ccc(NC(=S)N(Cc2ccccc2)C(C)C)cc1	none
COc1ccccc1C(=O)Nc1ccon1	none
Cc1ccc(-c2nn(-c3cc(Cl)ccc3[N+](=O)[O-])c(=O)c3ccccc23)cc1C	none | KCNK9 inh conf inactive | Kir21 sel inactive | KCNK9 uninduced inactive
CCCCCOC(=O)Cn1c(=O)oc2ccccc21	none
COc1ccccc1NS(=O)(=O)c1cc(NC(=O)C(C)C)ccc1N1CCCCC1	KCNK9 inh -11 | KCNK9 inh conf 52% | Kir21 sel inactive | KCNK9 uninduced 35%
O=C1C(Nc2ccccc2)=C(N2CCCCC2)C(=O)c2ccccc21	none
